This passage reports cytotoxicity results from ChEMBL document CHEMBL4513216, “Probing the Open Global Health Chemical Diversity Library for Multistage-Active Starting Points for Next-Generation Antimalarials” (ACS Infect Dis, 2020).

A short description of this series: Toxicity liver stage against HepG2, at 10uM. As to conditions: human, HepG2-A16-CD81EGFP cells; read-out: INHIBITION
Details: test concentration 10 uM, cell line HepG2-A16-CD81EGFP. Format: cell-based. The method in brief:
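Uninfected HepG2-A16-CD81EGFP cells, 3 × 10^3 per well, 1536-well, plated on prespotted compound at 10 μM final, parasite-free screening media added to match infected plates; puromycin 10 μM positive, DMSO 0.5% negative; run in parallel with 48 h PbLuc assay at 37 °C, 5% CO2; viability by CellTiter-Glo luminescence, normalized to controls.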
Regarding `CN(C)S(=O)(=O)N1C[C@H]2CC[C@@H](C1)N(C/C=C/c1ccc(F)cc1)C2`, the cytotoxicity at 10 µM is -1.23%.
Under `c1ccc2c(N3CCCCC3Cn3cncn3)ncnc2c1` (stereo unspecified) stands 4.16%.
For the compound `CCN1CCN(CC(O)c2ccc(OC(F)(F)F)cc2)CC1` (stereo unspecified), the cytotoxicity at 10 µM is -4.47%.
On to `CC(C)NC(=O)C1CCc2nnc(CNC(=O)C3CC3)n21` (stereo unspecified), for which the cytotoxicity at 10 µM was determined as 4.9%.
The same measure for `Cc1ccccc1OCCCC(=O)NC(C)c1nnc2n1CCC2` (stereo unspecified): -11.5%; for `CCC(=O)N1CCC2(C=C(C(=O)N(C)C)c3ccccc32)CC1`: -87.3%.
As to `Cc1cc(CNc2cc(Cl)ccc2C)no1`, the cytotoxicity at 10 µM is -7.01%.
On to `CSCCC(C)NC(=O)CCN1C(=O)CCc2cc(F)ccc21` (stereo unspecified), for which the cytotoxicity at 10 µM was 6.79%.
For the compound `COC(=O)CN(CC1CCOC1)C1CC1` (stereo unspecified), the cytotoxicity at 10 µM is -24.3%.
The same measure for `CC(Cn1ccnc1)NC1CCN(Cc2cccc(O)c2)CC1` (stereo unspecified): -4.21%; for `Cc1ccc(CNC2CC3(CCN(CCO)CC3)c3ccccc32)s1` (stereo unspecified): -108%; for `O=c1nc(SCc2cccnc2)c2c(n1CCO)CCCC2`: 8.97%.
Under `COc1ccc(Cn2nc(C(N)=O)ccc2=O)c(Cl)c1` stands 10.2%; under `CCNc1ncc(C(=O)NC2CCOCC2)cn1`, 4.37%; under `CN(C)c1ncccc1CNC(=O)NCC(c1cccs1)N(C)C` (stereo unspecified), 11.6%.
Under `O=C(O)c1ccc2c(CN3CCOCC3)c[nH]c2c1` stands 4.91%; under `COCCCC1(C(=O)O)CCCN(C(=O)c2ccc(C(C)C)[nH]c2=O)C1` (stereo unspecified), -52.9%; under `CS(=O)(=O)NCCCNC(=O)c1cccnc1O`, -17.7%.
In the case of `CC(C)CN1CCCn2nc(CNC(=O)OCc3ccccc3)cc2C1`, the cytotoxicity at 10 µM worked out at 1.04%.
The same measure for `Cc1noc([C@@H]2CC[C@@H]3[C@@H](CCN3S(=O)(=O)C3CC3)O2)n1`: -11.6%; for `Cc1nc(CN2CCCC(CCNS(C)(=O)=O)C2)c[nH]1` (stereo unspecified): -10.2%.
Under `CCOc1ncnc2c1CCN(C(=O)c1ccncc1F)CC2` stands -76.6%; under `CCN(CCCNCc1c(C)nn(C)c1N(C)C)S(C)(=O)=O`, -6.89%.
Under `CC(C)c1cc(NCc2csc(N(C)C)n2)nc(N)n1` stands 31.8%; under `CN(Cc1nc(Cc2ccccc2F)no1)CC1Cc2ccccc2O1` (stereo unspecified), -5.19%; under `COCC(C)NC(=O)c1cn(C(C)C)cc2c(=O)[nH]nc1-2` (stereo unspecified), -12.6%.
Take `CC(C)OCCC(=O)NCC(c1c(F)cccc1F)N(C)C` (stereo unspecified): the cytotoxicity at 10 µM is -1.19%.
Under `COc1cccc(C(=O)N(C)Cc2ncc(C)c(OC)c2C)c1OC` stands -7.02%.
Consider `CNc1[nH]nc(N)c1C(=O)Nc1ccc(OC)cc1`, for which the cytotoxicity at 10 µM is 14.8%.
The same measure for `COCCOc1ccnc(-c2noc([C@@H]3CCCN3CC(C)(C)C)n2)c1`: -12.7%; for `COCCn1c(=O)n(Cc2ccc(Cl)s2)c2cc(C(=O)O)ccc21`: -5.54%; for `Cc1ccc(OCCN2CCC(c3nc(C)n4c(C)csc34)CC2)cc1`: 1.94%.
In the case of `CN(CCCc1cnn(C)c1)Cc1cc2n(n1)CCCNC2`, the cytotoxicity at 10 µM amounted to 6.49%.
Under `CC(C)NC(=O)CCNC(=O)c1cc(Br)cn1C(C)C` stands 4.33%.
Under `C1CCC(N2CCCN(c3nc(C4CC4)no3)CC2)C1` stands -9.13%; under `CCC(=O)NCC(Cc1cccc(F)c1)n1cccc1` (stereo unspecified), -0.765%; under `Cc1nnc(CN2CCC3(CCC(=O)N(C4CC4)C3)CC2)o1`, -6.68%.
As to `O=C(O)c1ccc(F)c(S(=O)(=O)Nc2c(F)cccc2-n2cccn2)c1`, the cytotoxicity at 10 µM is -5.59%.
Under `CNC(=O)CN1CCOC(c2ccccc2C(F)(F)F)C1` (stereo unspecified) stands 0.71%.
The same measure for `Cc1csc(C(=O)NCCN2CCC(c3cccs3)CC2)c1`: 2.03%.
Under `CCN(CC)C(=O)c1c(Br)cnn1CC` stands 2.63%; under `Cc1cc(C)c(CNC(=O)NCCNc2ccccn2)c(=O)[nH]1`, -37%; under `CCCN1CCC(CC(=O)NCc2cc(O)ncn2)CC1`, 14.7%.
Take `CN(C(=O)CN(Cc1cccc(O)c1)C1CCC(O)CC1)C1CC1` (stereo unspecified): the cytotoxicity at 10 µM was -0.586%.
The same measure for `CN(C)C(=O)c1ccn(-c2ccc3ccccn23)n1`: 6.98%; for `Cc1noc(C)c1CN1CCCC2(CCN(C(=O)NC3CC3)C2)C1` (stereo unspecified): 7.25%; for `Cc1ccccc1OCCC(=O)N1CCc2nc(C)n(C)c(=O)c2CC1`: -0.852%.
The same measure for `Cc1cccc(CN2CCO[C@H]3[C@@H](OCc4ccncc4)CC[C@@H]32)n1`: -85.4%.
Under `CN(CCc1cn[nH]c1)C(=O)C1CC(=O)N(Cc2ccccn2)C1` (stereo unspecified) stands -6.47%; under `Cc1cc(C)n(C2CCN(Cc3c(-c4cc(C)on4)nn(C)c3Cl)C2)n1` (stereo unspecified), 3.84%; under `Cc1cc(CN2C[C@@H]3CCCO[C@@H]3[C@H](N(C)C(C)C)C2)no1`, 2.44%.
Consider `O=C(c1ccsc1)N1CCC(Nc2cccnn2)CC1`, for which the cytotoxicity at 10 µM was -7.58%.
With `Cc1cccn2c(CC(=O)N3CCC(Oc4ncccn4)CC3)cnc12`, the cytotoxicity at 10 µM stood at 6.78%.
The same measure for `O=C(NCc1ccco1)[C@@H]1CC[C@@H]2[C@@H](CCN2CC2CC2)O1`: -4.48%; for `COc1cccc2ccn(CC(=O)NC(C)C)c12`: -37%; for `CCC(CO)N(Cc1cccnc1)C(=O)c1ccc(C)[nH]c1=O` (stereo unspecified): -3.95%.
The same measure for `CCC(CO)N(Cc1cccnc1)C(=O)c1ccncc1F` (stereo unspecified): 2.59%.
Consider `CN(C1CCN(c2ccccn2)CC1)S(=O)(=O)c1cccc(F)c1`, for which the cytotoxicity at 10 µM was 10.8%.
Under `CC(C)CNC(=O)CNc1c(NCc2ccncc2)c(=O)c1=O` stands -4.44%; under `CCOc1ccc(N2CCCN=C2NC(=O)c2ccc(OC)cc2)cc1`, 6.03%.
Under `O=c1cc(CN2CCCC2)nc2n1CCCN(S(=O)(=O)C1CC1)C2` stands -3.56%.
In the case of `CC(C)NC(=O)c1nnc2ccc(N3CCOCC3)cc2n1`, the cytotoxicity at 10 µM came to 1.86%.
For `CC(=O)N1CCC(c2cnc(-c3c(C)n[nH]c3C)cn2)CC1`, the cytotoxicity at 10 µM is -17.1%.
The same measure for `O=C1C(NCc2nnc3n2CCCC3)CCCN1c1ccccc1` (stereo unspecified): -9.69%.
Under `CN(Cc1cc2n(n1)CCN(C(=O)c1cccnc1)C2)Cc1nccs1` stands 1.2%.
The same measure for `OC[C@H]1CN(Cc2c(Cl)cncc2Cl)C[C@H]1CN1CCCC1`: -127%; for `Cc1nc2oc(C(=O)N3CCOCC3)c(N)c2c2c1CCCC2`: -2.8%.
As for `Cc1nn(C)c(N2CCOCC2)c1CNCc1ccccc1CO`, the cytotoxicity at 10 µM is -13.2%.
The same measure for `CCc1cc(NCc2cc3n(n2)CCCN(S(C)(=O)=O)C3)nc(C)n1`: -1.52%.
The same measure for `Cc1nc(C2CCCN(C(=O)c3cc(C(C)(C)C)on3)C2)no1` (stereo unspecified): -11.9%; for `Cc1cc(C)nc(N2CCCC(Cn3cc(CN(C)C)nn3)C2)n1` (stereo unspecified): -5.43%.
